From ChEMBL document CHEMBL3351414, “Novel 9'-substituted-noscapines: synthesis with Suzuki cross-coupling, structure elucidation and biological evaluation” (Eur J Med Chem, 2014)
pIC50: −log10 of the molar value. Calls of active or inactive are those of the source. The rule behind the calls is not given here.

Legend:
[1] = biological target: T1, Tubulin (Bos taurus, UniProt Q6B856+Q862L2+Q862F3); test: Inhibition of bovine brain tubulin assessed as rate of assembly preincubated for 15 mins by turbidimetry
Outline: (§1)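 Bovine brain tubulin at 10 µM (1.0 mg/mL) in 0.8 M monosodium glutamate pH 6.6 with 4% DMSO and varying compound was preincubated 15 min at 30 °C, then chilled. GTP was added to 0.4 mM final and the temperature jumped from 0 to 30 °C. Turbidity was followed at 350 nm, scoring either maximum rate or extent of assembly at 20 min.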

[2] = system: HeLa; test: Induction of apoptosis in human HeLa cells assessed as late necrotic cells at 25 uM after 24 hrs using Annexin-V/PI staining by flow cytometry (reference value: 3.70 %); type: functional
[3] = system: HeLa; test: Upregulation of cdc25c protein level in human HeLa cells at 25 uM after 24 hrs by Western blot analysis; type: functional, cell-based
[4] = system: HeLa; test: Induction of apoptosis in human HeLa cells assessed as mitochondrial membrane depolarization after 24 to 48 hrs using JC-1 staining-based fluorescence assay; type: functional, cell-based
Outline: (§2)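 Mitochondrial membrane potential was read with the JC-1 dye in HeLa cells after 24 or 48 h at graded concentrations. Data are mean ± SEM of three independent experiments.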

[5] = system: Jurkat; test: Cell cycle arrest in human Jurkat cells assessed as accumulation at G2/M phase after 24 hrs by flow cytometry; type: functional, cell-based
Outline: (§3)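 5×10^5 HeLa or Jurkat cells exposed to graded compound concentrations for 24 h. Cells were fixed in ice-cold 70% ethanol, lysed with RNase A/0.1% Triton X-100 buffer and stained with propidium iodide. DNA content was read by flow cytometry. Phase percentages are mean ± SEM of three independent experiments.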

[6] = system: CCRF-CEM; test: Antiproliferative activity against human CEM cells assessed as reduction in cell viability after 72 hrs by MTT assay; type: functional, cell-based
[7] = system: HeLa; test: Induction of apoptosis in human HeLa cells assessed as mitochondrial membrane depolarization at 6.2 to 50 uM using JC-1 staining-based fluorescence assay; type: functional, cell-based; settings: TDE = time-dependent effect; outline: as §2
[8] = system: HeLa; test: Induction of DNA damage in human HeLa cells assessed as increase in phosphorylated form of histone gamma-H2A.X level at 25 uM after 24 hrs by Western blot analysis; type: functional, cell-based
Outline: (§4)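 HeLa cells treated 24 or 48 h at 25 µM, then washed in PBS and lysed 30 min on ice. 20 µg protein per lane was resolved on 7.5–15% SDS-PAGE and blotted to PVDF. Blots were probed for cyclin B, p-cdc2 Tyr15, cdc25C and γH2A.X, with β-actin reprobe as loading control and ECL detection.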

[9] = system: HeLa; test: Induction of apoptosis in human HeLa cells assessed as reduction in Bcl-2 expression at 25 uM after 48 hrs by Western blot analysis; type: functional, cell-based
Outline: (§5)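 HeLa cells treated 24 or 48 h at 25 µM, then lysed. 20 µg protein per lane was run on SDS-PAGE and transferred to PVDF. Membranes were probed 2 h at room temperature for cleaved caspase-9, caspase-3, cleaved PARP, Bcl-2, Mcl-1 or Bax, with peroxidase secondary antibody and ECL. β-Actin reprobe served as loading control.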

[10] = system: PBL; test: Cytotoxicity against resting human PBLs assessed as reduction in cell growth; type: cell-based
Outline: (§6)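 Peripheral blood lymphocytes from healthy donors, tested either resting (no PHA) or PHA-stimulated. Value is the concentration reducing cell growth by 50%, mean ± SEM of three separate experiments.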

[11] = system: HeLa; test: Induction of apoptosis in human HeLa cells assessed as caspase 9 cleavage at 25 uM after 24 to 48 hrs by Western blot analysis; type: functional, cell-based; outline: as §5
[12] = system: HeLa; test: Antiproliferative activity against human HeLa cells assessed as reduction in cell viability after 72 hrs by MTT assay; type: functional, cell-based
Outline: (§7)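 Cells kept in RPMI-1640 (Jurkat, SEM, RS4;11) or DMEM (A549, HeLa, IGROV-1, HT-29) with 10% FBS plus penicillin/streptomycin. 8×10^3 cells per well were left 18 h at 37 °C in 5% CO2. Medium was then replaced with fresh medium holding graded compound concentrations from 10 mM DMSO stocks. Cells were incubated 72 h and viability read by MTT. IC50 is the mean ± SEM from dose–response curves of at least three independent experiments.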

[13] = system: HeLa; test: Downregulation of phosphorylated form of cdc25c protein level in human HeLa cells at 25 uM after 24 hrs by Western blot analysis; type: functional, cell-based; outline: as §4
[14] = biological target: T1, Tubulin; test: Displacement of [3H]colchicine from bovine brain tubulin assessed as rate of assembly after 10 mins by liquid scintillation counting
[15] = Antiproliferative activity against human SEM cells assessed as reduction in cell viability after 72 hrs by MTT assay; type: functional, cell-based; outline: as §7
[16] = system: HeLa; test: Cell cycle arrest in human HeLa cells assessed as accumulation at G2/M phase at 10 to 25 uM after 24 hrs by flow cytometry; type: functional, cell-based; outline: as §3
[17] = system: IGROV-1; test: Antiproliferative activity against human IGROV1 cells assessed as reduction in cell viability after 72 hrs by MTT assay; type: functional, cell-based; settings: IGROV-1, 72 h; outline: as §7
[18] = biological target: Tubulin (Bos taurus) (UniProt Q6B856+Q862L2+Q862F3); test: Displacement of [3H]colchicine from bovine brain tubulin at 500 uM after 10 mins by liquid scintillation counting
[19] = system: HeLa; test: Upregulation of aurora kinase A protein level in human HeLa cells at 25 uM after 24 hrs by Western blot analysis; type: functional, cell-based
[20] = system: Jurkat; test: Cell cycle arrest in human Jurkat cells assessed as accumulation at G2/M phase at 10 to 25 uM after 24 hrs by flow cytometry; type: functional, cell-based; outline: as §3
[21] = system: LoVo; test: Antiproliferative activity against human LoVo cells assessed as reduction in cell viability after 72 hrs by MTT assay; type: functional, cell-based
[22] = system: HeLa; test: Induction of apoptosis in human HeLa cells assessed as PARP cleavage at 25 uM after 24 to 48 hrs by Western blot analysis; type: functional, cell-based; outline: as §5
[23] = biological target: T1, Tubulin; test: Inhibition of bovine brain tubulin assessed as extent of assembly preincubated for 15 mins by turbidimetry; outline: as §1
[24] = system: HeLa; test: Induction of apoptosis in human HeLa cells assessed as viable cells at 25 uM after 24 hrs using Annexin-V/PI staining by flow cytometry (reference value: 86.7 %); type: functional; settings: read-out: Activity
[25] = system: HeLa; test: Induction of apoptosis in human HeLa cells assessed as ROS production at 6.2 to 50 uM after 24 to 48 hrs using H2-DCFDA -based flow cytometry relative to control; type: functional, cell-based
Outline: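 HeLa cells incubated 24 or 48 h at the indicated concentrations, stained with H2-DCFDA and analysed by flow cytometry. Data are mean ± SEM of three independent experiments.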

[26] = system: HeLa; test: Induction of apoptosis in human HeLa cells assessed as early apoptotic cells at 25 uM after 24 hrs using Annexin-V/PI staining by flow cytometry (reference value: 5.26 %); type: functional
[27] = Antiproliferative activity against human RS4:11 cells assessed as reduction in cell viability after 72 hrs by MTT assay; type: functional, cell-based; settings: RS4-11, 72 h; outline: as §7
[28] = system: HeLa; test: Induction of apoptosis in human HeLa cells assessed as late apoptotic cells at 25 uM after 24 hrs using Annexin-V/PI staining by flow cytometry (reference value: 4.31 %); type: functional
[29] = system: HT-29; test: Antiproliferative activity against human HT-29 cells assessed as reduction in cell viability after 72 hrs by MTT assay; type: functional, cell-based; settings: HT-29, 72 h; outline: as §7
[30] = system: HeLa; test: Induction of apoptosis in human HeLa cells at 6.2 to 50 uM using Annexin-V/PI staining by flow cytometry; type: functional, cell-based; settings: TDE = time-dependent effect
[31] = system: HeLa; test: Induction of apoptosis in human HeLa cells assessed as reduction in Bcl-2 expression at 25 uM after 24 hrs by Western blot analysis; type: functional, cell-based; outline: as §5
[32] = system: HeLa; test: Upregulation of cyclin B protein level in human HeLa cells at 25 uM after 24 hrs by Western blot analysis; type: functional, cell-based
[33] = system: HeLa; test: Induction of apoptosis in human HeLa cells assessed as reduction in Mcl-1 expression at 25 uM after 48 hrs by Western blot analysis; type: functional, cell-based; outline: as §5
[34] = system: HeLa; test: Cell cycle arrest in human HeLa cells assessed as accumulation at G2/M phase at 25 uM after 24 hrs by flow cytometry; type: functional; outline: as §3
[35] = system: PBL; test: Cytotoxicity against PHA-stimulated human PBLs assessed as reduction in cell growth; type: cell-based; outline: as §6
[36] = system: HeLa; test: Induction of apoptosis in human HeLa cells assessed as reduction in Mcl-1 expression at 25 uM after 24 hrs by Western blot analysis; type: functional, cell-based; outline: as §5
[37] = system: HeLa; test: Downregulation of cdc25c protein level in human HeLa cells at 25 uM after 24 hrs by Western blot analysis; type: functional, cell-based; settings: in the assay text read “after 48 hrs” for “after 24 hrs”; outline: as §4
[38] = system: HeLa; test: Cell cycle arrest in human HeLa cells assessed as accumulation at G2/M phase after 24 hrs by flow cytometry; type: functional, cell-based; outline: as §3
[39] = system: Jurkat; test: Antiproliferative activity against human Jurkat cells assessed as reduction in cell viability after 72 hrs by MTT assay; type: functional, cell-based; outline: as §7
[40] = system: HeLa; test: Induction of apoptosis in human HeLa cells after 24 to 48 hrs using Annexin-V/PI staining by flow cytometry; type: functional, cell-based
[41] = system: HeLa; test: Induction of apoptosis in human HeLa cells assessed as caspase 3 cleavage at 25 uM after 24 to 48 hrs by Western blot analysis; type: functional, cell-based; outline: as §5
[42] = system: CA46; test: Cell cycle arrest in human CA46 cells assessed as reduction in mitotic index by Giemsa staining method relative to control; type: functional; set-up: scale not given: the % may be the effect or the level left
Outline: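 CA46 Burkitt lymphoma cells grown in RPMI 1640 with 17% FBS and 2 mM L-glutamine at 37 °C, 5% CO2, treated 16 h. Cells were swollen 10 min in half-strength PBS, fixed in 0.5% acetic acid–1.5% ethanol, then spread from 25% acetic acid/75% ethanol. Slides were Giemsa-stained. Mitotic cells were those with condensed chromosomes and no nuclear membrane, with ≥200 cells counted per condition.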

[43] = system: CA46; test: Cell cycle arrest in human CA46 cells assessed as accumulation at G2/M phase at 5 times IC50 by flow cytometry; type: functional
[44] = system: HeLa; test: Effect on PCM1 protein in human HeLa cells assessed as accumulation of pericentriolar material at 25 uM after 24 hrs by immunofluorescence microscopy; type: functional, cell-based
Outline: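 After 24 h at 25 µM, HeLa cells were stained with anti-PCM1 and Alexa-conjugated secondary antibody, with phalloidin-tetramethylrhodamine B for actin and DAPI for nuclei. Cells were imaged by confocal microscopy at 60×.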

## COc1ccc2c(c1OC)C(=O)O[C@@H]2[C@H]1c2c(c(-c3ccccc3)c3c(c2OC)OCO3)CCN1C
[1]
  IC50: > 400 µM
[2]
  Activity: 18.1%
[3]
  Activity: Active
[4]
  Activity: Dose-dependent effect
[5]
  Activity: Dose-dependent effect
[6]
  pIC50: 5.28
[7]
  Activity: tde
[8]
  Activity: Active
[9]
  Activity: Active
[10]
  pIC50: < 3.70
[11]
  Activity: Active
[12]
  pIC50: 5.13
[13]
  Activity: Active
[14]
  IC50: > 400 µM
[15]
  pIC50: 5.49
[16]
  Activity: Active
[17]
  pIC50: 4.17
[18]
  inhibition: 14%
[19]
  Activity: Active
[20]
  Activity: Active
[21]
  pIC50: 4.37
[22]
  Activity: Active
[23]
  IC50: > 400 µM
[24]
  viability at 25 µM: 7.53%
[25]
  Activity: Active
[26]
  Activity: 15.9%
[27]
  pIC50: 5.62
[28]
  Activity: 18.4%
[29]
  pIC50: 4.44
[30]
  Activity: tde
[31]
  Activity: inactive
[32]
  Activity: Active
[33]
  Activity: Active
[34]
  Activity: >80%
[35]
  pIC50: 4.26
[36]
  Activity: Active
[37]
  Activity: Active
[38]
  Activity: Dose-dependent effect
[39]
  pIC50: 5.27
[40]
  Activity: Dose-dependent effect
[41]
  Activity: Active

## COc1ccc(/C=C\c2cc(OC)c(OC)c(OC)c2)cc1O [COMBRETASTATIN A4]
[42]
  Activity: 46%
[43]
  Activity: >80%

## COC(=O)Nc1nc2cc(C(=O)c3cccs3)ccc2[nH]1
[44]
  Activity: Active
